What was measured:
[1] = organism: Rattus norvegicus; assay: Percent diffusion through fuzzy rat skin after 48 h of incubation; assay type: ADME; details: in vitro
Procedure, shortened: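 Whole ventral and dorsal skin from 8-week fuzzy rats (about 250 g) mounted in diffusion cells. Receptor was pH 7.0 phosphate-buffered 0.15 M NaCl with 22 ppm gentamicin. Ethanolic test solution spread on the skin surface. Cells occluded at 32 °C, stirred at 150 rpm, and 0.2 mL sampled with buffer replacement over 48 h. HPLC/UV quantitation; run in triplicate.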

[2] = Hydrolysis half-life at 37 degree C in dog plasma; assay type: ADME, Canis lupus familiaris
Procedure, shortened: (§1)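 0.1–0.2 mg prodrug in a small drop of DMSO, mixed with 1 mL plasma held at 37 °C in a thermostated water bath. Samples drawn at intervals and injected directly onto HPLC to follow loss of prodrug and/or appearance of the parent amine; concentrations by external standard from peak areas. Half-life derived from the time course.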

[3] = Hydrolysis half-life at 37 degree C in rat plasma; assay type: ADME; procedure, shortened: as §1
[4] = Hydrolysis half-life at 37 degree C in phosphate buffer at pH 7.4; assay type: ADME
Procedure, shortened: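 Done as for the plasma runs but in pH 7.4 Sorensen's buffer at 37 °C. 0.1–0.2 mg prodrug added from a small DMSO drop, sampled at time points, and analysed by direct-injection HPLC for prodrug loss and/or parent amine formation. External-standard quantitation.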

SMILES | Diffusion [1] | half-life [2] | half-life [3] | half-life [4]
CC(C)(C)NC[C@H](O)COc1nsnc1N1CCOCC1 [TIMOLOL] | 18.14% | – | – | –
CC(=O)OCOC(=O)N(CC(O)COc1nsnc1N1CCOCC1)C(C)(C)C (stereo not drawn) | 0.53% | 9.7 min | 3 min | 23.5 h
CC(=O)OC(C)OC(=O)N(CC(O)COc1ccc(CC(N)=O)cc1)C(C)C (stereo not drawn) | 0.49% | – | – | –
CC(C)NCC(O)COc1cccc2[nH]ccc12 (stereo not drawn) [PINDOLOL] | 0.03% | – | – | –
CC(C)NCC(O)COc1cccc2ccccc12 (stereo not drawn) [PROPRANOLOL] | 2.4% | – | – | –
CC(=O)OC(C)OC(=O)N(CC(O)COc1cccc2ccccc12)C(C)C (stereo not drawn) | 0.45% | – | 3 min | 44.5 h
CC(=O)OC(C)OC(=O)N(CC(O)COc1cccc2[nH]ccc12)C(C)C (stereo not drawn) | 0.35% | – | – | –
CC(C)NCC(O)COc1ccc(CC(N)=O)cc1 (stereo not drawn) [ATENOLOL] | 0.13% | – | – | –

From ChEMBL document CHEMBL1124025, “(Acyloxy)alkyl carbamates as novel bioreversible prodrugs for amines: increased permeation through biological membranes” (J Med Chem, 1988)
